This is an account of results in ChEMBL document CHEMBL1121577, “Glycerides as prodrugs. 3. Synthesis and antiinflammatory activity of [1-(p-chlorobenzoyl)-5-methoxy-2-methylindole-3-acetyl]glycerides (indomethacin glycerides)” (J Med Chem, 1980).

Active and inactive are the calls of the source. The rule behind the calls is not given here.

For data set [1], the system named is Rattus norvegicus. Description: Dose that inhibits paw swelling by 25% compared with control in carrgeenin rat paw edema assay. Type of data set: functional. Summed up:
(§1)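 Rats given glycerides or indomethacin orally 2 h before subplantar injection of 0.1 mL 1.5% carrageenin solution.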

The subject of data set [2] is Rattus norvegicus. The data set is described as follows: Dose that inhibits paw swelling by 25% compared with control in carrgeenin rat paw edema assay; i = inactive at 18 umol/kg. Format: functional, organism-based. Put shortly: as §1
For data set [3], the system named is Rattus norvegicus. The data set is described as follows: inhibition of swelling in rat paw edema was measured at a dose of 2.8 micro mol/kg/day for days 14-25. Type of data set: functional. Put shortly: (§2)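 Adjuvant arthritis in rats: mycobacterial adjuvant injected subcutaneously into the tail; on day 14 animals with definite disease were selected and dosed daily on days 14-25. Hind paw swelling and severity scores (four paws scored) were expressed as % change vs diseased controls. Body weight gain was assessed over days 1-25; + marks significant gain.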

Data set [4] deals with Rattus norvegicus. Description: Percent changes of hind paw edema and severity scores compared to control animals at 2.8 micro mol/kg/day. Format: functional. Summed up:
as §2

For data set [5], the system named is Rattus norvegicus. Description: inhibition of swelling in rat paw edema was measured at a dose of 7.0 micro mol/kg/day for days 14-25. Format: functional. Put shortly: as §2
Data set [6] relates to Rattus norvegicus. Description: Percent changes of hind paw edema and severity scores compared to control animals at 7.0 micro mol/kg/day. Type of data set: functional. Put shortly:
as §2

Data set [7] has as its system Rattus norvegicus. The data set is described as follows: Gain in the body weight of rat was measured at 7.0 micro mol/kg/day. (+ means significant body weight). Type of data set: functional, organism-based. Put shortly:
as §2

Data set [8] has as its system Rattus norvegicus. Description: inhibition of swelling in rat paw edema was measured at a dose of 1.4 micro mol/kg/day for days 14-25. Format: functional. Put shortly:
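Rat adjuvant arthritis: adjuvant injected subcutaneously into the tail; after 14 days, only rats with definite disease were treated, with daily doses on days 14-25. Hind paw swelling was expressed as percent change versus diseased controls. Severity was scored on four paws, and body weight gain was followed over days 1-25.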

Data set [9] concerns Rattus norvegicus. The data set is described as follows: Percent changes of hind paw edema and severity scores compared to control animals at 0.7 micro mol/kg/day. Type of data set: functional. Put shortly: as §2
Data set [10] is filed under the species Rattus norvegicus. Description: Dose which produced lesions in 50% of the treated animals. Format: functional. Put shortly: (§3)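 Stomachs of rats from the oral carrageenin paw edema study (dosed 2 h before carrageenin) examined for gastric lesions by the Brodie and Hansen method. UD50 is the dose producing lesions in 50% of treated animals.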
A short description of data set [11]: Ratio of UD50 to that of ED25. The following applies: read-out: Therapeutic ratio.
Data set [12] concerns Rattus norvegicus. Description: Percent changes of hind paw edema and severity scores compared to control animals at 1.4 micro mol/kg/day. Type of data set: functional. Put shortly:
as §2

The subject of data set [13] is Rattus norvegicus. Description: inhibition of swelling in rat paw edema was measured at a dose of 0.7 micro mol/kg/day for days 14-25. Format: functional. Put shortly:
as §2

The subject of data set [14] is Rattus norvegicus. The data set is described as follows: Gain in the body weight of rat was measured at 2.8 micro mol/kg/day. (+ means significant body weight). Format: functional, organism-based. Put shortly:
as §2

For data set [15], the system named is Rattus norvegicus. The data set is described as follows: Dose that inhibits paw swelling by 25% compared with control in carrgeenin rat paw edema assay; i = inactive at 26 uM/Kg. Type of data set: functional, organism-based. Summed up:
as §1

Data set [16] relates to Rattus norvegicus. Description: Percent changes of hind paw edema and severity scores compared to control animals at 1.6 micro mol/kg/day. Type of data set: functional. Summed up: as §2
In data set [17] the test system is Rattus norvegicus. The data set is described as follows: Percent changes of hind paw edema and severity scores compared to control animals at 3.3 micro mol/kg/day. Format: functional. Summed up: as §2
Data set [18] concerns Rattus norvegicus. Description: inhibition of swelling in rat paw edema was measured at a dose of 1.6 micro mol/kg/day for days 14-25. Type of data set: functional. Summed up:
as §2

Data set [19] relates to Rattus norvegicus. Description: inhibition of swelling in rat paw edema was measured at a dose of 0.8 micro mol/kg/day for days 14-25. Format: functional. Put shortly: as §2
For data set [20], the system named is Rattus norvegicus. Description: Gain in the body weight of rat was measured at 14.0 micro mol/kg/day. (+ means significant body weight). Type of data set: functional, organism-based. Summed up: as §2
The species entered for data set [21] is Rattus norvegicus. The data set is described as follows: compound was measured as dose which produces lesions in the treated animals. Type of data set: functional. Put shortly:
as §3

Data set [22] concerns Rattus norvegicus. The data set is described as follows: Percent changes of hind paw edema and severity scores compared to control animals at 14.0 micro mol/kg/day. Format: functional. Summed up: as §2
For data set [23], the system named is Rattus norvegicus. Description: inhibition of swelling in rat paw edema was measured at a dose of 14.0 micro mol/kg/day for days 14-25. Type of data set: functional. Put shortly:
as §2

Data set [24] has as its system Rattus norvegicus. Description: Percent changes of hind paw edema and severity scores compared to control animals at 0.8 micro mol/kg/day. Type of data set: functional. Summed up:
as §2

Data set [25] can be described thus: Ratio of UD50 to that of ED25. As to conditions: read-out: Therapeutic ratio. Type of data set: ADME. Put shortly:
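Therapeutic index calculated as UD50 (dose causing gastric lesions in 50% of rats) divided by ED25 (dose inhibiting carrageenin paw edema by 25%), both from the same oral rat study.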

Data set [26] concerns Rattus norvegicus. Description: inhibition of swelling in rat adjuvant-induced arthritis was measured at a dose of 3.3 micro mol/kg/day for days 14-25.
In data set [27] the test system is Rattus norvegicus. The data set is described as follows: Gain in the body weight of rat was measured at 3.3 micro mol/kg/day. (+ means significant body weight). Format: functional, organism-based. Put shortly:
as §2

Data set [28] deals with Rattus norvegicus. Description: inhibition of swelling in rat paw edema was measured at a dose of 11.0 micro mol/kg/day for days 14-25. Format: functional. Summed up:
as §2

Data set [29] concerns Rattus norvegicus. The data set is described as follows: Percent changes of hind paw edema and severity scores compared to control animals at 11.0 micro mol/kg/day. Format: functional. Put shortly:
as §2

Data set [30] deals with Rattus norvegicus. Description: Gain in the body weight of rat was measured at 11.0 micro mol/kg/day. (+ means significant body weight). Format: functional, organism-based. Summed up:
as §2

In data set [31] the test system is Rattus norvegicus. Description: inhibition of swelling in rat paw edema was measured at a dose of 5.6 micro mol/kg/day for days 14-25. Format: functional. Put shortly:
as §2

The test system of data set [32] is Rattus norvegicus. Description: Percent changes of hind paw edema and severity scores compared to control animals at 5.6 micro mol/kg/day. Type of data set: functional. Summed up: as §2
The test system of data set [33] is Rattus norvegicus. The data set is described as follows: Gain in the body weight of rat was measured at 5.6 micro mol/kg/day. (+ means significant body weight). Type of data set: functional, organism-based. Put shortly: as §2

`CCCCCCCCCCCCCCCC(=O)OCC(COC(=O)CCCCCCCCCCCCCCC)OC(=O)Cc1c(C)n(C(=O)c2ccc(Cl)cc2)c2ccc(OC)cc12` yielded an ED25 in the data set with Rattus norvegicus [1] of 23 µM/kg.

Compound `CCCCCCCCCCCCCCCCCCCC(=O)OCC(COC(=O)CCCCCCCCCCCCCCCCCCC)OC(=O)Cc1c(C)n(C(=O)c2ccc(Cl)cc2)c2ccc(OC)cc12` gave an ED25 with Rattus norvegicus [1] of 38 µM/kg.

Consider `COc1ccc2c(c1)c(CC(=O)OCC(COC(=O)Cc1c(C)n(C(=O)c3ccc(Cl)cc3)c3ccc(OC)cc13)OC(=O)Cc1c(C)n(C(=O)c3ccc(Cl)cc3)c3ccc(OC)cc13)c(C)n2C(=O)c1ccc(Cl)cc1`, for which the ED25 result in the data set with Rattus norvegicus [2] is “inactive”.

In the data set with Rattus norvegicus [1], `COc1ccc2c(c1)c(CC(=O)OCC(CO)OC(=O)Cc1c(C)n(C(=O)c3ccc(Cl)cc3)c3ccc(OC)cc13)c(C)n2C(=O)c1ccc(Cl)cc1` (centres undefined) yielded an ED25 of 31 µM/kg.

Compound `CCCCCCCC(=O)OCC(COC(=O)CCCCCCC)OC(=O)Cc1c(C)n(C(=O)c2ccc(Cl)cc2)c2ccc(OC)cc12` showed an ED25 in the data set with Rattus norvegicus [1] of 12 µM/kg.

On to `COc1ccc2c(c1)c(CC(=O)O)c(C)n2C(=O)c1ccc(Cl)cc1` [INDOMETHACIN], for which the Inhibition is listed as 76% in the data set on Rattus norvegicus [3], 75% in the data set on Rattus norvegicus [5], 57% with Rattus norvegicus [8] and 37% with Rattus norvegicus [13]. Further, the Change came out at 56% in the data set on Rattus norvegicus [4], 74% in the data set on Rattus norvegicus [6], 25% in the data set on Rattus norvegicus [9] and 33% with Rattus norvegicus [12]. In the data set on Rattus norvegicus [1], the ED25 turned out to be 5 µM/kg. For the same compound, the Change result with Rattus norvegicus [7] and in the data set on Rattus norvegicus [14] was “Active” each time. Also, in the data set filed under Rattus norvegicus [10], the UD50 was 10 µM/kg. Besides, the selectivity ratio in data set [11] was determined as 2.

Take `CCCCCCCCCC(=O)OCC(COC(=O)CCCCCCCCC)OC(=O)Cc1c(C)n(C(=O)c2ccc(Cl)cc2)c2ccc(OC)cc12`: the ED25 in the data set on Rattus norvegicus [1] turned out to be 18 µM/kg.

Take `COc1ccc2c(c1)c(CC(=O)OCC(O)COC(=O)Cc1c(C)n(C(=O)c3ccc(Cl)cc3)c3ccc(OC)cc13)c(C)n2C(=O)c1ccc(Cl)cc1`: the ED25 result with Rattus norvegicus [15] was “inactive”.

As for `COc1ccc2c(c1)c(CC(=O)OC(COC(C)=O)COC(C)=O)c(C)n2C(=O)c1ccc(Cl)cc1`, the Change in the data set on Rattus norvegicus [16] is 28%; in the data set on Rattus norvegicus [17] it was 55%; in the data set on Rattus norvegicus [20] it was “significant body weight”; in the data set on Rattus norvegicus [22], 60%; with Rattus norvegicus [24], 25%; in the data set with Rattus norvegicus [27] it was “significant body weight”. Moreover, the Inhibition is 50% with Rattus norvegicus [18], 43% in the data set on Rattus norvegicus [19], 79% in the data set on Rattus norvegicus [23] and 72% with Rattus norvegicus [26]. In the data set on Rattus norvegicus [1], the ED25 is 14 µM/kg. Moreover, the UD50 in the data set listed under Rattus norvegicus [21] was determined as 67 µM/kg. The selectivity ratio in [25] is 5.

In the data set on Rattus norvegicus [1], `COc1ccc2c(c1)c(CC(=O)OC(CO)CO)c(C)n2C(=O)c1ccc(Cl)cc1` displayed an ED25 of 21 µM/kg.

As for `COc1ccc2c(c1)c(CC(=O)OCC(O)CO)c(C)n2C(=O)c1ccc(Cl)cc1` (centres undefined), the Change in the data set with Rattus norvegicus [16] is given as 42%; with Rattus norvegicus [17] it was 55%; in the data set with Rattus norvegicus [20], “significant body weight”; with Rattus norvegicus [22], 53%; with Rattus norvegicus [24], 31%; with Rattus norvegicus [27], “significant body weight”. Moreover, the Inhibition was 67% in the data set on Rattus norvegicus [18], 57% with Rattus norvegicus [19], 76% in the data set on Rattus norvegicus [23] and 73% in the data set on Rattus norvegicus [26]. The compound also yielded an ED25 with Rattus norvegicus [1] of 5 µM/kg.

On to `CCCCCCCCCCCC(=O)OCC(COC(=O)CCCCCCCCCCC)OC(=O)Cc1c(C)n(C(=O)c2ccc(Cl)cc2)c2ccc(OC)cc12`, for which the Inhibition in the data set with Rattus norvegicus [28] was determined as 73%; in the data set on Rattus norvegicus [3] it was 70%; with Rattus norvegicus [31], 63%; in the data set on Rattus norvegicus [8], 30%. In addition, the Change in the data set on Rattus norvegicus [29] is reported as 74%; with Rattus norvegicus [4] it was 41%; in the data set on Rattus norvegicus [30], “significant body weight”; in the data set with Rattus norvegicus [32], 53%; in the data set with Rattus norvegicus [12] it was 30%; in the data set on Rattus norvegicus [33], “significant body weight”. The ED25 with Rattus norvegicus [1] amounted to 13 µM/kg. In the data set filed under Rattus norvegicus [10], this compound registered a UD50 of 78 µM/kg. In addition, in [11], the selectivity ratio was 6.

Regarding `CCCC(=O)OCC(COC(=O)CCC)OC(=O)Cc1c(C)n(C(=O)c2ccc(Cl)cc2)c2ccc(OC)cc12`, the ED25 in the data set with Rattus norvegicus [1] is 22 µM/kg.

By Inhibition is commonly meant the drop in the measured response relative to a control, in per cent.
